According to paper PMC9839614 (Cancer cell, 2022):

How the values were obtained:
MOLM-13 parental cells = assay: Drug treatment IC50 measurement; assay type: cell-based; details: Homo sapiens, MOLM-13, read-out: IC50 (cell viability)
Summary of the method: (§1)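 MOLM-13 cells (parental or venetoclax-resistant) were plated and exposed to the test compound across a range of concentrations, with at least three technical replicates per concentration per cell line. Viability was read by CellTiter-Glo luminescence. IC50 was calculated from technical triplicates within each experiment, over n=3 experiments, and reported as mean with SEM.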

[1] = system: venetoclax-resistant MOLM-13 cell lines; assay: Drug treatment IC50 measurement; assay type: cell-based, human
Summary of the method: as §1

[2] = system: RNA splicing in MOLM-13 cells; assay: RNA-seq alternative splicing analysis; assay type: cell-based, human; details: 48 hours, SM09419 100 nM, venetoclax 10 nM
Summary of the method: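 Total RNA was extracted from MOLM-13 cells with an RNeasy column kit for RNA-seq. Before downstream analysis, FASTQ reads were trimmed of sequencing adapters and of low-quality reads (Q<15).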

[3] = first-in-human study, advanced solid tumors; cited from earlier work

CC1(C)CCC(CN2CCN(c3ccc(C(=O)NS(=O)(=O)c4ccc(NCC5CCOCC5)c([N+](=O)[O-])c4)c(Oc4cnc5[nH]ccc5c4)c3)CC2)=C(c2ccc(Cl)cc2)C1 [venetoclax]
IC50 (MOLM-13 parental cells): ~15 nM
IC50 ([1]; Homo sapiens, MOLM-13, 504 h, read-out: IC50 (cell viability)): > 99 nM
IC50 of resistant cell lines relative to parental cells ([1]; venetoclax-resistant vs parental MOLM-13): approximately six times greater
Effect on RNA splicing [2]: no significant effects on RNA splicing

CN1CCN(c2cc(C(=O)Nc3cc4cc(-c5cnn(C)c5)ccc4cn3)ccn2)CC1 [Cirtuvivint]
Grade 3 anemia rate [3]: < 15%
